From ChEMBL document CHEMBL1133729, “Design, synthesis, and structure-activity relationships of phthalimide-phenylpiperazines: a novel series of potent and selective alpha(1)(a)-adrenergic receptor antagonists” (J Med Chem, 2000)

Experiments:
[1] = target: T1, 5-hydroxytryptamine receptor 1A (Homo sapiens) (UniProt P08908); assay: Compound at 1 uM was tested for the inhibition of radioligand [3H]8-OH-DPAT binding to recombinant human 5-hydroxytryptamine 1A receptor
T1 sequence (whole entry): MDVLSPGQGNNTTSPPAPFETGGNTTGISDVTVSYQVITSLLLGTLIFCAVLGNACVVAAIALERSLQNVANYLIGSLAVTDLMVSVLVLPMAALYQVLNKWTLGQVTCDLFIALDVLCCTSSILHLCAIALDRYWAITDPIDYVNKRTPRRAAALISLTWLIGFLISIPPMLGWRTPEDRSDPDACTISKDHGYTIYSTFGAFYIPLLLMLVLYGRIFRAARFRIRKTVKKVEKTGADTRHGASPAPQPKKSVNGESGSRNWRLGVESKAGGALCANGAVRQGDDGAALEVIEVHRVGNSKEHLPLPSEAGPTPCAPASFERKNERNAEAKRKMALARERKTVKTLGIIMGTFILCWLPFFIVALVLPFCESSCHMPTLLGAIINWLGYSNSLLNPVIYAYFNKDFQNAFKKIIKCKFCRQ

[2] = target: Histamine H1 receptor (Cavia porcellus) (UniProt P31389); assay: Compound at 1 uM was tested for the inhibition of radioligand [3H]pyrilamine binding to central histamine H1 receptor in guinea pig brain
Sequence of Histamine H1 receptor (Cavia porcellus) (P31389 whole entry): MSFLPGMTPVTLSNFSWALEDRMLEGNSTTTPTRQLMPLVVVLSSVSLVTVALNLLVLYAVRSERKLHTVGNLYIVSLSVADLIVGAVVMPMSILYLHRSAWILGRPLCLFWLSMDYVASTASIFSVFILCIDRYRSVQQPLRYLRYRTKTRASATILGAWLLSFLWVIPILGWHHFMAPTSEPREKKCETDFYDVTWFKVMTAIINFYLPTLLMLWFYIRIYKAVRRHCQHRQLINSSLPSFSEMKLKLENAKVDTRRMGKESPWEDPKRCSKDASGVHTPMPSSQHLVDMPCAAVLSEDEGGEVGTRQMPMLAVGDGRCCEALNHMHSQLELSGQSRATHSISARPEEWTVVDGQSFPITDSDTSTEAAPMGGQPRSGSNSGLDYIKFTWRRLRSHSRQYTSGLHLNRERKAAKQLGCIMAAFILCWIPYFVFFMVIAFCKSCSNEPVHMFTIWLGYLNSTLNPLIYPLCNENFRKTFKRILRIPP
In short: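 Central H1 from guinea pig brain membranes; [3H]pyrilamine 25 °C for 60 min, pH 7.4 Tris-HCl/NaCl/EDTA buffer; 1 μM pyrilamine for nonspecific binding. Percent inhibition by compound at 1 μM, duplicate; filtered, scintillation counted.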

[3] = target: T2, Alpha-1D adrenergic receptor (Homo sapiens, UniProt P25100); assay: Binding affinity towards cloned human alpha-1D adrenergic receptor was determined using [125]-HEAT as radioligand
T2 sequence (P25100 whole entry): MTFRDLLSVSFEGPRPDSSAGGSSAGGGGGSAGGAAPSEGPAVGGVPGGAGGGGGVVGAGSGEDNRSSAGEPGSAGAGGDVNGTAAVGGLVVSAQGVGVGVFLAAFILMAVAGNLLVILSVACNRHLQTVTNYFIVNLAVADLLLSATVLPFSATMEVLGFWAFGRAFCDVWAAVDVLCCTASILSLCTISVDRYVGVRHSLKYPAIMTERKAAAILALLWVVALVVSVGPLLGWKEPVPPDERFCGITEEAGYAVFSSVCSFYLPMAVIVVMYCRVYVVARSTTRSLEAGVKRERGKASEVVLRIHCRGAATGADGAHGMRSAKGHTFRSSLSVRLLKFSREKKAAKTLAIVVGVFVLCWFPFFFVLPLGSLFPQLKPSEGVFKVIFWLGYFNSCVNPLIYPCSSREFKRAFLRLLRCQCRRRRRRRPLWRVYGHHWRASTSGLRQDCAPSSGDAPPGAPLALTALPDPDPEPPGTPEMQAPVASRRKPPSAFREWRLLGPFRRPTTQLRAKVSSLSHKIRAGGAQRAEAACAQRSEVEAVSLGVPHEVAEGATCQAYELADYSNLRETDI
In short: (§1)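 Human α1a, α1b and α1d cDNAs transiently expressed in COS-1 cells (DEAE-dextran); membranes harvested 72 h post-transfection. Competition versus 50 pM [125I]HEAT (final), 0.1 pM–10 μM test compound in half-log steps, in TNE buffer pH 7.4. Membrane protein 0.1 μg (α1a, α1b) or 2.6 μg (α1d); 1 h at 25 °C. Filtration, scintillation counting; Ki = IC50/(1 + [L]/Kd). Ratios are subtype Ki over α1a Ki.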

[4] = target: T3, Alpha-2B adrenergic receptor (Rattus norvegicus) (UniProt P19328); assay: Compound at 1 uM was tested for the inhibition of radioligand [3H]yohimbine binding to rat alpha-2B adrenergic receptor
T3 sequence (whole entry): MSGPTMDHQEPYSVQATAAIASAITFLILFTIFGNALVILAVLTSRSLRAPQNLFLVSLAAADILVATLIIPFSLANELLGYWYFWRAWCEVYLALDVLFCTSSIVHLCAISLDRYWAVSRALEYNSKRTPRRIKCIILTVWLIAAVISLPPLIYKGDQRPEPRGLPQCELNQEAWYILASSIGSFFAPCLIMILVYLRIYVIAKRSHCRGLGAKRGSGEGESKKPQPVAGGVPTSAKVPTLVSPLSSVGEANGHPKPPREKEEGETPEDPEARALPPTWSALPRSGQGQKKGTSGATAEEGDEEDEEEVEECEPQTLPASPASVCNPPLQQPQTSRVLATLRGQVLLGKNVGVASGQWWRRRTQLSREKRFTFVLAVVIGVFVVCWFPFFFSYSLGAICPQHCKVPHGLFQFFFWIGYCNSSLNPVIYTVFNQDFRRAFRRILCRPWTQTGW
In short: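 Rat kidney cortical membranes; [3H]yohimbine, 25 °C for 30 min, pH 7.4 Tris-HCl/NaCl/EDTA; 10 μM phentolamine for nonspecific binding. Percent inhibition at 1 μM compound, in duplicate; filtration, scintillation counting.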

[5] = target: 5-hydroxytryptamine receptor 7 (Homo sapiens, UniProt P34969); assay: Compound at 1 uM was tested for the inhibition of radioligand [3H]LSD binding to recombinant human 5-hydroxytryptamine 7 receptor
Sequence of 5-hydroxytryptamine receptor 7 (P34969 whole entry): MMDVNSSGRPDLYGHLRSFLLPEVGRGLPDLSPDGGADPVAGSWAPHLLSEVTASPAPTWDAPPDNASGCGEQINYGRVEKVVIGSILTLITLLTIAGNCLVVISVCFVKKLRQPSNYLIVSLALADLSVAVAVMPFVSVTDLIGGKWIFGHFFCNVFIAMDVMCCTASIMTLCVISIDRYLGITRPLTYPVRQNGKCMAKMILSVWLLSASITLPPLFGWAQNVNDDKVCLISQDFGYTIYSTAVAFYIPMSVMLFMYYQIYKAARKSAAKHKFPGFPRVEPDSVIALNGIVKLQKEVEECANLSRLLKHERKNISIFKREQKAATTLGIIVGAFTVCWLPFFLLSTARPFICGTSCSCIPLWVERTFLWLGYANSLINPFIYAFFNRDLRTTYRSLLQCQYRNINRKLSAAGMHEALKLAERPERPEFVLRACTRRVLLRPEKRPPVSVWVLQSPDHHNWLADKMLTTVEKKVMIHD
In short: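 Human 5-HT7 expressed in CHO cells; [3H]LSD, 120 min at 37 °C, pH 7.4 Tris-HCl/NaCl/EDTA; 5 μM 5-HT for nonspecific binding. Compound at 1 μM, duplicate determinations of percent inhibition; filtration, scintillation counting.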

[6] = target: Adrenergic receptors; alpha-1 A & B (Homo sapiens) (UniProt P35348+P35368); assay: Ratio of binding affinity towards Alpha1b to Alpha-1A; format: protein assay; in short: as §1
D(2) dopamine receptor = D(2) dopamine receptor (Homo sapiens, UniProt P14416); assay: Compound at 1 uM was tested for the inhibition of radioligand [3H]spiperone binding to recombinant human Dopamine receptor D2S
Sequence of D(2) dopamine receptor (P14416 whole entry): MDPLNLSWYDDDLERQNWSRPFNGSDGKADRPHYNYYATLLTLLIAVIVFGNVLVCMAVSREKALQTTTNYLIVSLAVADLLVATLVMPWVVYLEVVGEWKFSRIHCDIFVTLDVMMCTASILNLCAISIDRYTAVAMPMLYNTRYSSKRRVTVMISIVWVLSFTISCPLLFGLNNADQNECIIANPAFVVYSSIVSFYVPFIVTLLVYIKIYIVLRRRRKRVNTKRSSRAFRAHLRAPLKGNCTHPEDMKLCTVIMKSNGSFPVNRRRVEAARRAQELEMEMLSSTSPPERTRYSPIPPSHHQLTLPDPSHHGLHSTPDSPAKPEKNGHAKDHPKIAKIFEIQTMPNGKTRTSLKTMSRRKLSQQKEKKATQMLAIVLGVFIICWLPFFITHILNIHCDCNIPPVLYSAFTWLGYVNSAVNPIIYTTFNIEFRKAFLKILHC
In short: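 Human D2S in CHO membranes; [3H]spiperone, 37 °C for 120 min in 50 mM Tris-HCl, 150 mM NaCl, 5 mM EDTA, pH 7.4; 10 μM haloperidol for nonspecific binding. Percent inhibition at 1 μM, duplicate; filtration, scintillation counting.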

| SMILES | inhibition [1] [%] | inhibition [2] [%] | Ki [3] [nM] | inhibition [4] [%] | inhibition [5] [%] | Ratio [6] | inhibition (D(2) dopamine receptor) [%] |
| --- | --- | --- | --- | --- | --- | --- | --- |
| CC(C)Oc1ccccc1N1CCN(C[C@@H](O)CNC(=O)c2ccc3c(c2)C(=O)N(c2cccc(F)c2)C3=O)CC1 | 98 | 95 | 190 | 70 | 95 | > 1960 | 51 |
| Cc1ccc(N2C(=O)c3ccc(C(=O)NC[C@H](O)CN4CCN(c5ccccc5OC(C)C)CC4)cc3C2=O)cc1 | 92 | 93 | 54 | 75 | 90 | > 5690 | 70 |
| CC(C)Oc1ccccc1N1CCN(C[C@@H](O)CNC(=O)c2ccc3c(c2)C(=O)N(c2ccc(N(C)C)cc2)C3=O)CC1 | 92 | 88 | 52 | 73 | 95 | > 6060 | 71 |

Compounds with a lower Ki [3], results first:

| inhibition [1] [%] | inhibition [2] [%] | Ki [3] [nM] | inhibition [4] [%] | inhibition [5] [%] | Ratio [6] | inhibition (D(2) dopamine receptor) [%] | SMILES |
| --- | --- | --- | --- | --- | --- | --- | --- |
| 90 | 97 | 37 | 66 | 95 | > 12500 | 94 | Cc1ccc(N2C(=O)c3ccc(C(=O)NCCCN4CCN(c5ccccc5OC(C)C)CC4)cc3C2=O)cc1 |
| 95 | 87 | 22 | 78 | 92 | 1180 | 90 | CC(C)Oc1ccccc1N1CCN(CCCNC(=O)c2ccc3c(c2)C(=O)N(c2cccc(F)c2)C3=O)CC1 |
| 104 | 97 | 16 | 79 | 92 | 3280 | 87 | COc1ccc(N2C(=O)c3ccc(C(=O)NCCCN4CCN(c5ccccc5OC(C)C)CC4)cc3C2=O)cc1 |
| 115 | 18 | 0.18 | 86 | 74 | – | 73 | CCOc1ccccc1OCCN[C@H](C)Cc1ccc(OC)c(S(N)(=O)=O)c1 [TAMSULOSIN] |
